Screens as filed in PubChem.
Env fusion inh – inhibitors of HIV Env-mediated cell fusion; HeLa-JRFL Env/CEM21 cell fusion, luciferase; inhibition, % at 12.3 µM; 1.1% of 360,000 active;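 active = mean replicate inhibition score of at least 50 and every replicate individually at or above 50; inconclusive = only one of the two criteria met; inactive = mean below 50 and not all replicates reaching 50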;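 note: 0% = plate neutral controls and 100% = maraviroc near 300 nM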
E-sel inducer – induces E-selectin expression in human endothelial cells | P16581 | HUVEC E-selectin immunofluorescence imaging; normalized: neutral wells 0, TNF-alpha wells 100 | activation, % at 7.58 µM | 0.37% of 260,000 active | AID 686992;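 active = mean E-selectin-positive cell signal at least 10% of the positive control, reached in at least 60% of replicates, without over 20% cell loss; inconclusive = no rule given, readout overlaps actives, possibly toxicity-flagged; inactive = the rest, including those meeting only one limit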
Target sequence (P16581 whole entry, looked up): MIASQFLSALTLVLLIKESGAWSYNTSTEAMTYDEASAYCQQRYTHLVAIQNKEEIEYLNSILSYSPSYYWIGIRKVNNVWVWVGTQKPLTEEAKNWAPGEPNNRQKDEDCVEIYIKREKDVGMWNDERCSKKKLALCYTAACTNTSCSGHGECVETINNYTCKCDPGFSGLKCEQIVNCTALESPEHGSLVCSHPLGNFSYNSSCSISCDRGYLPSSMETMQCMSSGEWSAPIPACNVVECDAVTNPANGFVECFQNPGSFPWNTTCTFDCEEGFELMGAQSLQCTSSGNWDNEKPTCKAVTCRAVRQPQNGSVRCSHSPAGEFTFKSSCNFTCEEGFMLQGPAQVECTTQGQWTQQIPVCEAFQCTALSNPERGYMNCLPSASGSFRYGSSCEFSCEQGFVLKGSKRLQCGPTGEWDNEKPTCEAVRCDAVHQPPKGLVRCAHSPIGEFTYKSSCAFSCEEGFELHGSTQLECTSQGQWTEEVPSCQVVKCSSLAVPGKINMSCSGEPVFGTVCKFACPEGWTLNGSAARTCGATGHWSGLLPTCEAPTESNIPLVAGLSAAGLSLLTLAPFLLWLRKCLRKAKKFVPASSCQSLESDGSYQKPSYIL
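Assay system: HUVEC, human umbilical vein endothelial cells / Amount: 3,000 HUVEC/well / Controls: TNF-alpha positive control, DMSO neutral control / Compound dosing: single concentration / Medium: EGM-2 over gelatin coat / Evaluation: percent E-selectin-positive cells / Signal: immunofluorescence imaging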
FGF22 binding – FGF22 (human) thermal shift binding; activity (Tm shift, normalised), % at 9.99 µM; Q9HCT0; recombinant FGF22 thermal shift, SYPRO orange fluorescence; percent of sucrose octasulfate shift, DMSO zero; 1.5% of 340,000 active; AID 651658;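 active = mean Tm shift, scaled 0 neutral to 100 positive control, at about 1.3% or above, every replicate too, limit read from the data; inconclusive = no clear call, values can overlap the other calls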
S100A4 inh HTS – S100A4-myosin IIA interaction inhibition | inhibition, % at 10.7 µM | S100A4/TAMRA-MyoIIA peptide fluorescence polarization | AID 652163 | P26447 | 0.14% of 360,000 active;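 active = mean inhibition of at least 70% across replicates, with every replicate also reaching that level; inconclusive = mean inhibition reaches 70% but some replicates fall short; inactive = mean inhibition below 70%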
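Test system: S100A4 monomer protein. Medium: HEPES buffer with Ca2+, pH 7.2. Reagent: fluorescent myosin IIA peptide, 5 nM. Compound dosing: single-point compound testing. Timing: 5 min between mix addition and reading. Benchmarks: DMSO neutral and TFP positive wells.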
F508del corr – CFTR F508del correction in bronchial cells; CFBE cells, YFP halide quenching; stimulated with forskolin plus potentiator P3; % fluorescence drop versus neutral controls; activity (quench increase), % at 7.58 µM; 0.36% of 350,000 active;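 active = mean added fluorescence quench of at least 8% versus neutral control, with both replicates also reaching 8%; inconclusive = only one of the mean or replicate conditions met; inactive = mean below 8% and not both replicates reaching 8%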;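 note: cells transiently co-express mutant CFTR-F508del with the halide-sensitive YFP; corrector assay measuring rescue of mutant channel to the surface after 24 h compound exposure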
Starred values were filed as active, the others as inactive; ? = inconclusive; nt = no result given; [ ] = dose if it differs, or a comment. Compounds with a hit are over-represented: about 2.7% of the library has one in this group of screens.

SMILES	Env fusion inh	E-sel inducer	FGF22 binding	S100A4 inh HTS	F508del corr
CCCNC(=O)N[C@@H]1CC[C@H](CC(=O)NC2CCCCC2)O[C@H]1CO	-8[16.7 µM]	0	0	6	0
Cc1ccc(S(=O)(=O)N(C)C[C@H]2Oc3ccc(NC(=O)CCCCCC(=O)Nc4ccccc4N)cc3CC(=O)N([C@H](C)CO)C[C@H]2C)cc1	30[16.7 µM]	-1	0	9	3
CN(C)S(=O)(=O)c1cccc2c1C(=O)c1ccccc1C2=O	nt	nt	1	8	-1
O=C(C[C@@H]1CC[C@H]2[C@@H](COC[C@H](O)CN2CCc2ccccc2)O1)NCc1ccccc1	10[16.7 µM]	0	0	-5	1
COc1ccc(C(C#N)CC(=O)c2ccc3c(c2)OCO3)cc1OC (configuration not stated)	-19	0	0	0	14*
CC(=O)Nc1cccc(NC(=S)Nc2ccc(F)c(Cl)c2)c1	16	4	1.3*	3	-1
COCc1cc(C)nc(OCC(=O)N/N=C/c2ccc(-c3cc([N+](=O)[O-])ccc3C)o2)c1C#N	64*	nt	nt	nt	nt
COc1ccccc1CCNC(=O)CSc1nc(-c2ccco2)cc(C(F)(F)F)n1	59*	0	0	-4	-2
C[C@@]12CC(=O)NC1N(C(=O)c1cccc(C(F)(F)F)c1)C(c1ccccc1O)C2 (some centres not stated)	105*	nt	nt	nt	nt
Nc1cc(=O)[nH]c(SCCSc2ccc(F)cc2)n1	66*	0	1	0	1
Cc1cccc(NS(=O)(=O)c2ccc3c(c2)NC(=O)CC(=O)N3)c1	0	0	0	-4	-1
Cc1oc(-c2ccccc2Cl)nc1CN1CCCCC1c1cccnc1 (configuration not stated)	11	4	43*	-1	-4
CN(C)N1C(N)=C(C#N)C(c2ccccc2)C2=C1CCCC2=O (configuration not stated)	4	nt	43*	-4	1
CCn1c(N)nc2c1c(=O)n(C)c(=O)n2C	13	0	0	-8	-2
COc1ccccc1NS(=O)(=O)NC(=O)c1c(C)[nH]c2ccccc12	11	nt	0	7	-1
CCOC(=O)c1c(C)[nH]c(C(=O)CN2C(=O)NC(C)(CC(C)C)C2=O)c1C (configuration not stated)	-7	nt	44*	-1	0
O=C1CC(Sc2ncccn2)C(=O)N1c1ccccc1 (configuration not stated)	-70	nt	nt	-4	nt
C[C@H](C(=O)N(C)C[C@@H]1OCc2ccccc2-c2ccccc2C(=O)N([C@@H](C)CO)C[C@H]1C)c1ccccc1	59*[16.7 µM]	0	0	2	0
O=C(c1cc(COc2cccc(C(F)(F)F)c2)on1)N1CCC(c2ccncc2)CC1	72*	0	0	4	2
COC(=O)CN1C(=O)N/C(=C/c2ccc(OC)cc2)C1=O	3	nt	43*	-4	2
COC(CN(C(=O)CCl)C(C(=O)NC1CCCCC1)c1ccc(Cl)cc1)OC (configuration not stated)	-4	nt	0	-10	nt
Cc1cc(C)nc(NC(=S)Nc2ccc(Br)cc2Cl)c1	-15	nt	43*	-7	1
O=C(c1cc(=O)[nH]c2ccccc12)N1CCN(c2ccc([N+](=O)[O-])cc2)CC1	8	33*	0	-1	-3
COc1cc(OC)cc(C(=O)c2c(C)c(C#N)c3ccccn23)c1	-61	nt	0	-3	17*
CCOC(=O)C1=C[C@@H](C(C)(C)C)N(S(=O)(=O)c2ccc(C)cc2)[C@H]1c1cccc(Cl)c1	33	0	0	0	-1
SMILES	Env fusion inh	E-sel inducer	FGF22 binding	S100A4 inh HTS	F508del corr
Cc1ccc2nc(NC(=O)CCCC(=O)O)sc2c1	69*	0	0	5	-3
CCC(=O)N1[C@@H](CO)[C@@H](c2ccccc2)C12CN(C(=O)c1ccc(F)cc1)C2	nt	0	0	0	2
C[C@H]1CN([C@@H](C)CO)S(=O)(=O)c2ccc(-c3cccc(C#N)c3)cc2O[C@H]1CN(C)Cc1cccc(F)c1	74*[16.7 µM]	0	0	5	-1
O=C(N[C@H]1CC[C@H](CC(=O)N2CCOCC2)O[C@@H]1CO)c1ccc2c(c1)OCO2	5[16.7 µM]	0	0	-12	1
Cc1nn(CC(=O)Nc2ccc(Cl)cn2)c(C)c1[N+](=O)[O-]	-144	nt	nt	nt	nt
COc1cccc(S(=O)(=O)N2CC3(CN(C(=O)Nc4ccc(F)cc4)[C@@H](CO)c4[nH]c5cc(OC)ccc5c43)C2)c1	nt	0	0	nt	3
COc1ccc2c3c([nH]c2c1)[C@@H](CO)N(S(C)(=O)=O)CC31CCN(Cc2cccc(F)c2)CC1	nt	0	nt	nt	5
CNC(=S)Nc1ccc(-c2nc3ccc(C)cc3s2)cc1	-149	3	22*	3	1
CC(=O)c1ccc(NC(=O)CN2C(=O)/C(=C/C=C/c3ccccc3)SC2=S)cc1	8	nt	1.4*	-1	nt
CCc1ccc(C(=O)NNC(=S)Nc2ccc(S(N)(=O)=O)cc2)s1	-7	nt	1.8*	-6	5
COc1cc(OC)c2c(-c3cccc(-c4sccc4C(C)=O)c3)cc(=O)oc2c1	-244	-8	0	-3	9.7*
CC(C)CC#Cc1cnc2c(c1)C(=O)N([C@@H](C)CO)C[C@@H](C)[C@H](CN(C)C(=O)c1ccccc1F)O2	-3[16.7 µM]	0	nt	nt	0
C[C@@H]1CN([C@@H](C)CO)C(=O)c2cc(NC(=O)C3CCCCC3)ccc2O[C@H]1CN(C)S(=O)(=O)c1ccc(F)cc1	nt	-3	0	12	-1
Nc1ncc(-n2cncn2)c(-c2ccccc2)n1	20	0	43*	3	-3
